Measurements as given in ChEMBL document CHEMBL4699442, “Discovery of Soft-Drug Topical Tool Modulators of Sphingosine-1-phosphate Receptor 1 (S1PR1)” (ACS Med Chem Lett, 2019).
Each block holds one compound with its values, some of them ahead of it.

What was measured:
[1] = Metabolic stability in human Hepatocyte assessed as intrinsic clearance at 1 uM incubated for 90 mins by UPLC-MS/MS analysis; assay type: ADME, tissue-based; conditions: hepatocytes
Outline: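 Human hepatocytes were incubated with compound to capture phase 2 and other metabolism.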

[2] = Dissociation constant, pKa of compound by potentiometric fast UV-metric titration method; assay type: physicochemical
[3] = Lipophilicity, logD of compound at pH 7.4 by RP-HPLC analysis; assay type: physicochemical; conditions: buffer
[4] = Metabolic stability in human skin S9 cells assessed as half life at 0.5 uM incubated for 180 mins by UPLC-MS/MS analysis; assay type: ADME, subcellular, Zone of skin; conditions: s9, 3 h
Outline: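 Skin S9 fraction was incubated with compound in the presence of enzymatic cofactors. Stability was followed over 180 min, n = 1.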

[5] = Stability of compound in DMSO assessed as decrease in purity incubated for 24 hrs; assay type: physicochemical
Outline: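 Compound was held in DMSO solution and its stability judged after 24 h. Single determination, n = 1.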

SMILES: CCC/N=C1\S/C(=C\c2ccc(O)c(Cl)c2)C(=O)N1c1ccccc1C
CLH [1]: 8.4 mL/min/g
pKa [2]: 6.8
logD [3]: 3.8

SMILES: CCC/N=C1\S/C(=C\c2ccc(O)c(Cl)c2)C(=O)N1C1CCS(=O)(=O)CC1
logD [3]: 2.6

SMILES: CCC/N=C1\S/C(=C\c2ccc(O)c(Cl)c2)C(=O)N1c1ccccc1OC
logD [3]: 3.3

SMILES: Cc1ccccc1N1C(=O)/C(=C/c2ccc(O)c(Cl)c2)S/C1=N\CCCF
logD [3]: 3.4

SMILES: CCC/N=C1\S/C(=C\c2ccc(O)cc2)C(=O)N1c1ccccc1C
CLH [1]: 1.7 mL/min/g
pKa [2]: 8.3
logD [3]: 3.5

SMILES: CCC/N=C1\S/C(=C\c2ccc(O)cn2)C(=O)N1c1ccccc1C
CLH [1]: 7.9 mL/min/g
pKa [2]: 7.1
logD [3]: 3

SMILES: CCC/N=C1\S/C(=C\c2ccc(O)c(Cl)c2)C(=O)N1C(C)C
logD [3]: > 4.3

SMILES: CCC/N=C1\S/C(=C\c2ccc(O)c(Cl)c2)C(=O)N1c1ccccc1O
logD [3]: 2.7

SMILES: Cc1ccccc1N1C(=O)/C(=C/c2ccc(O)c(Cl)c2)S/C1=N\C1COC1
logD [3]: 2.6

SMILES: CCC/N=C1\S/C(=C\c2ccc(O)c(Cl)c2)C(=O)N1C1CC1
logD [3]: 3.4

SMILES: CCC/N=C1\S/C(=C\c2ccc(O)c(Cl)c2)C(=O)N1C1CCOCC1
logD [3]: 3.7

SMILES: COCC/N=C1\S/C(=C\c2ccc(O)c(Cl)c2)C(=O)N1c1ccccc1C
logD [3]: 2.9

SMILES: Cc1ccccc1N1C(=O)/C(=C/c2ccc(O)c(Cl)c2)S/C1=N\CCO
logD [3]: 1.9

SMILES: CCC/N=C1\S/C(=C\c2ccc(O)c(C(F)(F)F)c2)C(=O)N1c1ccccc1C
CLH [1]: 4.2 mL/min/g
pKa [2]: 6.6
logD [3]: 3.8

SMILES: CCC/N=C1\S/C(=C\c2ccc(O)c(Cl)c2)C(=O)N1C1CCN(C)C(=O)C1 (racemic)
logD [3]: 0.6

Now from value to compound:

CLH [1]: 12 mL/min/g
pKa [2]: 8.6
logD [3]: 4.3
SMILES: CCC/N=C1\S/C(=C\c2ccc(O)c(C(C)C)c2)C(=O)N1c1ccccc1C

t1/2 [4]: 8.2 min
SMILES: CCC/N=C1\S/C(=C\c2ccc(OC(=O)CCO)c(C)c2)C(=O)N1c1ccccc1C

t1/2 [4]: 8.8 min
SMILES: CCC/N=C1\S/C(=C\c2ccc(OC(C)=O)c(Br)c2)C(=O)N1c1ccccc1C

CLH [1]: 31 mL/min/g
pKa [2]: 8.5
logD [3]: 3.8
SMILES: CCC/N=C1\S/C(=C\c2ccc(O)c(C)c2)C(=O)N1c1ccccc1C

Stabilty [5]: Unstable
SMILES: CCC/N=C1\S/C(=C\c2ccc(OC(=O)COC)c(C)c2)C(=O)N1c1ccccc1C

t1/2 [4]: > 180 min
SMILES: CCC/N=C1\S/C(=C\c2ccc(OC(=O)C(C)(C)C)c(C)c2)C(=O)N1c1ccccc1C

t1/2 [4]: 21 min
SMILES: CCC/N=C1\S/C(=C\c2ccc(OC(=O)C(C)C)c(C)c2)C(=O)N1c1ccccc1C

t1/2 [4]: 7.3 min
SMILES: CCC/N=C1\S/C(=C\c2ccc(OC(C)=O)c(C)c2)C(=O)N1c1ccccc1C

t1/2 [4]: 8.3 min
SMILES: CCC/N=C1\S/C(=C\c2ccc(OC(C)=O)c(C(F)(F)F)c2)C(=O)N1c1ccccc1C

Stabilty [5]: Unstable
SMILES: CCC/N=C1\S/C(=C\c2ccc(OC(=O)CN(C)C)c(C)c2)C(=O)N1c1ccccc1C

CLH [1]: 6 mL/min/g
pKa [2]: 6.4
logD [3]: 3.9
SMILES: CCC/N=C1\S/C(=C\c2ccc(O)c(Br)c2)C(=O)N1c1ccccc1C

t1/2 [4]: 4.8 min
SMILES: CCC/N=C1\S/C(=C\c2ccc(OC(=O)CCOC)c(C)c2)C(=O)N1c1ccccc1C

t1/2 [4]: > 180 min
SMILES: CCC/N=C1\S/C(=C\c2ccc(OC[C@H](O)CO)c(Cl)c2)C(=O)N1c1ccccc1C [PONESIMOD]
